Results published in ChEMBL document CHEMBL1156534, “Hemopressin is an inverse agonist of CB1 cannabinoid receptors” (Proc Natl Acad Sci U S A, 2007).
The source made the active and inactive calls.

What was measured:
[1] = biological target: Cannabinoid receptor 1 (Homo sapiens) (UniProt P21554); assay: Antagonist activity at CB1 receptor expressed in SKNSH cells assessed as blockade of Hu210-induced increase in antibody recognition at 100 nM by ELISA relative to control; assay type: functional, cell-based; design: scale not given: the % may be the effect or the level left
[2] = system: Rattus norvegicus; assay: Antihyperalgesic effects in Wistar rat assessed as reduction of carrageenan-induced paw pressure at 100 ug/kg, po after 3 hrs; assay type: functional, organism-based
Outline: (§1)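 Male Wistar rats (200 g) received carrageenan 200 μg/paw intraplantar in saline into the right hind paw. Peptide was given at the same time: intraplantar 10 μg/paw, intrathecal 0.5 or 5 μg/kg, or oral 50 or 100 μg/kg; saline-treated rats served as controls. Paw-pressure withdrawal threshold (force ramp 16 g/s) was read at 0 and 3 h. n = 6–8.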

[3] = biological target: T1, Type-1 angiotensin II receptor (Homo sapiens) (UniProt P30556); assay: Antagonist activity at AT1 angiotensin receptor expressed in SKNSH cells assessed as blockade of angiotensin 2-induced increase in antibody recognition at 100 nM by ELISA relative to control; assay type: functional, cell-based; design: scale not given: the % may be the effect or the level left
T1 sequence (whole entry): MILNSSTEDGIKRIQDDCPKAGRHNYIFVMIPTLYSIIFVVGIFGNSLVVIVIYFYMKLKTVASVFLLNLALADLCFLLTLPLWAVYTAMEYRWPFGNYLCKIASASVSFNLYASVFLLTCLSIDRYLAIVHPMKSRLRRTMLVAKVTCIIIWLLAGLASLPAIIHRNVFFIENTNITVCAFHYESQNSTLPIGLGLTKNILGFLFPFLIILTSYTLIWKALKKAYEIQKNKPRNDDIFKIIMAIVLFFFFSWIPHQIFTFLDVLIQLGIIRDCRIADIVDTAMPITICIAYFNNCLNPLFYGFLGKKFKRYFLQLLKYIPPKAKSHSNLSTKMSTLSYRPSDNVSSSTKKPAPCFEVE

[4] = biological target: Delta-type opioid receptor (Homo sapiens) (UniProt P41143); assay: Antagonist activity at delta opioid receptor expressed in SKNSH cells at 100 nM by ELISA relative to control; assay type: functional, cell-based; design: scale not given: the % may be the effect or the level left
[5] = biological target: Delta-type opioid receptor (Homo sapiens) (UniProt P41143); assay: Antagonist activity at delta opioid receptor expressed in SKNSH cells assessed as blockade of deltorphin 2-induced increase in antibody recognition at 100 nM by ELISA relative to control; assay type: functional, cell-based; design: scale not given: the % may be the effect or the level left
[6] = biological target: Cannabinoid receptor 1 (Rattus norvegicus) (UniProt P20272); assay: Antagonist activity at Long-Evans rat striatal membrane CB1 receptor assessed as blockade of Hu210-mediated decrease in adenylate cyclase activity; assay type: functional
Outline: (§2)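 Membranes (10 μg) came from striatum (CB1) or spleen (CB2). They were tested in GTPγS-binding or adenylyl cyclase assays with Hu-210 and test ligand (0–1 μM), or with Hu-210 curves with or without 10 μM peptide; a 1 μM single-point combination was also used. Mean ± SE of triplicates.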

[7] = biological target: Beta-2 adrenergic receptor (Homo sapiens) (UniProt P07550); assay: Antagonist activity at beta2 adrenergic receptor expressed in HEK293 cells assessed as blockade of secreted alkaline phosphatase activity at 1 uM after 6 hrs relative to control; assay type: functional, cell-based
Outline: (§3)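 HEK-293 cells transiently co-transfected with pCRE-SeAP and a Flag-tagged receptor, 30,000 cells/well on poly-L-lysine. They were serum-starved 16–18 h, then exposed 6 h in serum-free medium to 10 μM forskolin (omitted for β2) plus the receptor agonist (100 nM), with or without peptide (1 μM). Heat-treated supernatant SeAP was read by CSPD chemiluminescence. Mean ± SEM, n = 6.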

[8] = system: Rattus norvegicus; assay: Antihyperalgesic effects in Wistar rat assessed as reduction of carrageenan-induced paw pressure at 5 ug/kg, intrathecal after 3 hrs; assay type: functional, organism-based; outline: as §1
[9] = biological target: T2, Alpha-2A adrenergic receptor (Homo sapiens) (UniProt P08913); assay: Antagonist activity at alpha2A adrenergic receptor expressed in HEK293 cells assessed as blockade of clonidine-mediated decrease in secreted alkaline phosphatase activity at 1 uM after 6 hrs relative to control; assay type: functional, cell-based; outline: as §3
T2 sequence (whole entry): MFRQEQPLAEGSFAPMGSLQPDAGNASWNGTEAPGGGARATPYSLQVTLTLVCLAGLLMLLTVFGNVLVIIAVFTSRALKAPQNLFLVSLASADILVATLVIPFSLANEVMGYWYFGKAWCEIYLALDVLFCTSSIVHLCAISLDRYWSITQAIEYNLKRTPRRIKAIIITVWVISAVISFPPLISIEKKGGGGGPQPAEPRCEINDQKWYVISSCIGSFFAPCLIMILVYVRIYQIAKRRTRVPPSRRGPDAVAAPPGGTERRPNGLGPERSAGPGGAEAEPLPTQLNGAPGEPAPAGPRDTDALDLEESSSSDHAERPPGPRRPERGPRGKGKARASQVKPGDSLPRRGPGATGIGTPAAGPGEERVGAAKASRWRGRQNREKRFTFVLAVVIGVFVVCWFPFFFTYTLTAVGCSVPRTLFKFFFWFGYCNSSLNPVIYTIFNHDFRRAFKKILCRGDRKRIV

[10] = system: Mus musculus; assay: Effect on motor coordination in C57BL/6 mouse at […], ip after 1 hrs; assay type: functional, organism-based
[11] = biological target: Cannabinoid receptor 1 (Rattus norvegicus) (UniProt P20272); assay: Antagonist activity at Long-Evans rat striatal membrane CB1 receptor assessed as blockade of Hu210-induced increase in GTPgammaS binding; assay type: functional; outline: as §2
[12] = biological target: T3, Cannabinoid receptor 2 (Rattus norvegicus) (UniProt Q9QZN9); assay: Antagonist activity at Long-Evans rat spleen CB2 receptor assessed as blockade of Hu210-mediated decrease in adenylate cyclase activity; assay type: functional, tissue-based; outline: as §2
T3 sequence (whole entry): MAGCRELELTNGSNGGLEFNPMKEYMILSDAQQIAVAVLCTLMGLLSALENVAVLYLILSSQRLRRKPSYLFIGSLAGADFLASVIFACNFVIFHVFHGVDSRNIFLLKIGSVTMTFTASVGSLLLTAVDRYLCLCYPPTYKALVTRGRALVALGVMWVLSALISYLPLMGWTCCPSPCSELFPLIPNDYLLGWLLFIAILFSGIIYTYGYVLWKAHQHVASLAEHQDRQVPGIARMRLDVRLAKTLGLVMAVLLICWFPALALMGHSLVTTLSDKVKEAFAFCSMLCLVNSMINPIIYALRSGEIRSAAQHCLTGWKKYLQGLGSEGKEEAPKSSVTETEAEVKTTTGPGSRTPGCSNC

[13] = biological target: T2, Alpha-2A adrenergic receptor (Homo sapiens); assay: Antagonist activity at alpha2A adrenergic receptor expressed in SKNSH cells assessed as blockade of clonidine-induced increase in antibody recognition at 100 nM by ELISA relative to control; assay type: functional, cell-based; design: scale not given: the % may be the effect or the level left
[14] = system: Rattus norvegicus; assay: Antihyperalgesic effects in Wistar rat assessed as reduction of carrageenan-induced paw pressure at 50 ug/kg, po after 3 hrs; assay type: functional, organism-based; outline: as §1
[15] = biological target: Cannabinoid receptor 1 (Homo sapiens) (UniProt P21554); assay: Antagonist activity at CB1 receptor expressed in Neuro 2A cells assessed as blockade of Hu210-mediated decrease in secreted alkaline phosphatase activity at 1 uM; assay type: functional, cell-based
Outline: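 Neuro 2A cells co-expressing pCRE-SeAP and CB1 were serum-starved 16–18 h, then given 10 μM forskolin plus 100 nM Hu-210, with or without 1 μM peptide, for 6 h without serum. Secreted alkaline phosphatase in heat-treated supernatant was measured by CSPD luminescence. Mean ± SEM of sextuplicates, n = 2.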

[16] = biological target: Mu-type opioid receptor (Homo sapiens) (UniProt P35372); assay: Antagonist activity at mu opioid receptor expressed in SKNSH cells at 100 nM by ELISA relative to control; assay type: functional, cell-based; design: scale not given: the % may be the effect or the level left
Sequence of Mu-type opioid receptor (Homo sapiens) (P35372 whole entry): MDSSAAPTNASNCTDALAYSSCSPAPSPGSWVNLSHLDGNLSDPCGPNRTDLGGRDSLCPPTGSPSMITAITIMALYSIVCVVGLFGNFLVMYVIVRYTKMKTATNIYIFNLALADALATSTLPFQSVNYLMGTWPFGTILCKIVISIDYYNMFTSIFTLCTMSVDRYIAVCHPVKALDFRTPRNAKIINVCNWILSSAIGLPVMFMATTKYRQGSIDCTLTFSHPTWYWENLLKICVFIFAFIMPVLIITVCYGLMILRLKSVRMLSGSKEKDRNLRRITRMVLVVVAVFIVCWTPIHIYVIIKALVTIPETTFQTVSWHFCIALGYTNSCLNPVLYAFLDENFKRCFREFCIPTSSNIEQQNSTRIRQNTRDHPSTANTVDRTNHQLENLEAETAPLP

Sequence of Cannabinoid receptor 1 (Homo sapiens) (P21554 whole entry): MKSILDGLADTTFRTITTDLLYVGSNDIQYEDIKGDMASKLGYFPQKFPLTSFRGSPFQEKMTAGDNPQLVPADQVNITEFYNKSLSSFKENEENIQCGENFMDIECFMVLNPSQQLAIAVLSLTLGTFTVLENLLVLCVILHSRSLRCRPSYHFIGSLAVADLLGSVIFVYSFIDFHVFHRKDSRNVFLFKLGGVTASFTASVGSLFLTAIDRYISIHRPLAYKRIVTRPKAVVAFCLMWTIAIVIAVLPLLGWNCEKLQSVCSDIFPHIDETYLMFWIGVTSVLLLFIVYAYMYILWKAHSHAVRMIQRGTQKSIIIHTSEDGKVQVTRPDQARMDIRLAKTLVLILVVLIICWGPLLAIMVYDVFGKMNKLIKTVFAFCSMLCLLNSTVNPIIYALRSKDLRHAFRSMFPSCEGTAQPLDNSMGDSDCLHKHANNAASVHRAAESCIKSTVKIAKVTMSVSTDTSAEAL
Sequence of Delta-type opioid receptor (Homo sapiens) (P41143 whole entry): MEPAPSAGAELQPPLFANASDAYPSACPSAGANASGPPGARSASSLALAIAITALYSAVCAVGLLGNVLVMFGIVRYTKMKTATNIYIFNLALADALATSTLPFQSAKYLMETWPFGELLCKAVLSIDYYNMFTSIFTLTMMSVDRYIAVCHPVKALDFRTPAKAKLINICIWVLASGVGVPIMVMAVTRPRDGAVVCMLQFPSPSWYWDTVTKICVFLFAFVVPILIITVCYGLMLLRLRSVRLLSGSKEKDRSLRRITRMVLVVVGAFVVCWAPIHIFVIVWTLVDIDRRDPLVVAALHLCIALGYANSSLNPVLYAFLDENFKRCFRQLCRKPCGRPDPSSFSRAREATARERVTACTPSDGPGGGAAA
Sequence of Cannabinoid receptor 1 (Rattus norvegicus) (P20272 whole entry): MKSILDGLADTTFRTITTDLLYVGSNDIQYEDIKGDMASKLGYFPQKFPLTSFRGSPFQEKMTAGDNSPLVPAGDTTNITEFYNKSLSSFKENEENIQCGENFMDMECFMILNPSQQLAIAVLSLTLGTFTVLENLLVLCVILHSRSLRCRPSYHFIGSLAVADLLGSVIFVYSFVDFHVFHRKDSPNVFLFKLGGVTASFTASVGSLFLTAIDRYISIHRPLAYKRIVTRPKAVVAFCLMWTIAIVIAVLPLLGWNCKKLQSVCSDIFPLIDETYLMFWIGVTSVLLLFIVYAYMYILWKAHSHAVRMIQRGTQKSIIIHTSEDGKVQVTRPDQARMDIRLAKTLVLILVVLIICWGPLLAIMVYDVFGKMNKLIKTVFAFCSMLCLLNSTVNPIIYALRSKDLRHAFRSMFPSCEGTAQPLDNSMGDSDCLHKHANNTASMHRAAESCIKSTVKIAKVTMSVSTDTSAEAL
Sequence of Beta-2 adrenergic receptor (Homo sapiens) (P07550 whole entry, looked up): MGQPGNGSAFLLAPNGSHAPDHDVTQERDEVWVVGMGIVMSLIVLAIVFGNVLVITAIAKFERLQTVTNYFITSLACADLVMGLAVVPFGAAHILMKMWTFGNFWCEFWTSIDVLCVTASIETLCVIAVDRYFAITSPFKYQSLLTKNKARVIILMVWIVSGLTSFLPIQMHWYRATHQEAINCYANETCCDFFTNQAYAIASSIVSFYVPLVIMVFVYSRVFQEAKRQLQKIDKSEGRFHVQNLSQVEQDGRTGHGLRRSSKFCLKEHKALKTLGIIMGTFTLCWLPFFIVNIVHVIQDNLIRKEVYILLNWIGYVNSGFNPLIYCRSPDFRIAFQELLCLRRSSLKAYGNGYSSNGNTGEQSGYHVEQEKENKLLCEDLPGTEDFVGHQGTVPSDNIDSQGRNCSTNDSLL

- Activity [1]: 102%
- Activity [3]: 140%
- Activity [4]: 101%
- Activity [5]: 131%
- Activity [6]: Active
- Activity [7]: 0.96
- Activity [9]: 0.53
- Activity [11]: Active
- Activity [12]: inactive
- Activity [13]: 130%
- Activity [15]: Active
- Activity [16]: 106%
SMILES: CC(C)C[C@H](NC(=O)[C@H](Cc1ccccc1)NC(=O)[C@H](CCCCN)NC(=O)[C@H](Cc1ccccc1)NC(=O)[C@H](CC(N)=O)NC(=O)[C@@H](NC(=O)[C@@H]1CCCN1)C(C)C)C(=O)N[C@@H](CO)C(=O)N[C@@H](Cc1cnc[nH]1)C(=O)O [HEMOPRESSIN]
- Activity [2]: Active
- Activity [8]: Active
- Activity [10]: inactive
- Activity [14]: Active
